Activity calls are given as the source filed them. The rule behind the calls is not given here.
Target: Protein cereblon/Cyclin-dependent kinase 9 (Homo sapiens, UniProt P50750+Q96SW2)
Assay: Protac activity at CDK9/CRBN in human HEK293 cells assessed as degradation of CDK9 at 0.01 to 10 uM incubated for 24 hrs by Western blot analysis
Type: cell-based
Details: dose 0.01-10 µM
In short: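 HEK293 cells were treated with increasing concentrations (0.01–10 μM) for 24 hr. Lysates were analysed by western blot for CDK9 degradation.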

Protein cereblon/Cyclin-dependent kinase 9, sequence (P50750 whole entry, looked up): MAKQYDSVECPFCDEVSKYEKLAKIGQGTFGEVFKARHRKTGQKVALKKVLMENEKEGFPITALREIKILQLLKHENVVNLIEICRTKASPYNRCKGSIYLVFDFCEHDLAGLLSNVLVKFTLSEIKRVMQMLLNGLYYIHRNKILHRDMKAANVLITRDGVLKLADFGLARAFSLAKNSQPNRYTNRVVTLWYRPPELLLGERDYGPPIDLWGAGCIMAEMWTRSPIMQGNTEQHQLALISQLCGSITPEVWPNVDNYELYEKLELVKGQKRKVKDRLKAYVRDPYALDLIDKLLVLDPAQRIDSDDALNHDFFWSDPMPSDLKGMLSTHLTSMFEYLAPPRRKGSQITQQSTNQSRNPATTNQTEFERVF
Protein cereblon/Cyclin-dependent kinase 9, sequence (Q96SW2 whole entry, looked up): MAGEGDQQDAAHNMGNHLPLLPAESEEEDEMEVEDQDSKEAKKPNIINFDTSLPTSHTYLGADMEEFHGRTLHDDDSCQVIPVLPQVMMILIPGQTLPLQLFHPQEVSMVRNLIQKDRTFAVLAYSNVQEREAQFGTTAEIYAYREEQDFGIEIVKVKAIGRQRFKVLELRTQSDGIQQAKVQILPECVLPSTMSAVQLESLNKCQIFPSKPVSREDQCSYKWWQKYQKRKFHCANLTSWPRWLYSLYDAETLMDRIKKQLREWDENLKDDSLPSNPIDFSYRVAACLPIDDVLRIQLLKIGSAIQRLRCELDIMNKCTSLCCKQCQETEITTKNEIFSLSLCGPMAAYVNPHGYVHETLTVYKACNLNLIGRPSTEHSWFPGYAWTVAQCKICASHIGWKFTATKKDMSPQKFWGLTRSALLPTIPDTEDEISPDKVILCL

Activity: inactive
Compound: O=C(COc1ccc(CC(=O)Nc2cc(C3CCC3)[nH]n2)cc1)NCCOCCOCCNc1cccc2c1C(=O)N(C1CCC(=O)NC1=O)C2=O (stereo unspecified)
